Assay outcomes as filed in PubChem BioAssay.
Compounds with a hit are over-represented: about 4.2% of the library has one in this group of screens.
UPR XBP1 act: activators of adaptive arm of unfolded protein response (XBP1) | CHO-XBP1 luciferase reporter, IRE1-XBP1 UPR activation, luminescence; percent of tunicamycin response, DMSO as zero | activation, % at 20 µM | hit rate 0.33% among 330,000;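 active means versus positive control, 20 µM dose yields 30% or more activation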
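Assay system: CHO-XBP1 luciferase reporter cells; Schedule: 6 h treatment, 37 °C; Detection: glow luminescence from Steady-Glo reagent; Benchmarks: high control tunicamycin 10 µg/mL final, low control DMSO vehicle only.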
ANO1 block: blocks the mouse calcium-activated chloride channel TMEM16A. Q8BHY3. HEK293 TMEM16A/YFP iodide influx fluorescence, ionomycin. normalized B-score (activity score, 25-100; higher = stronger inhibition) at 10 µM. hit rate 1.2% among 310,000. AID 588511;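 active means ratio plate-corrected score three or more library SD toward inhibition, starting fluorescence score within five deviations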;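 further: score derived from kinetic fluorescence span divided by baseline fluorescence per well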
Target sequence (Q8BHY3 whole entry, looked up): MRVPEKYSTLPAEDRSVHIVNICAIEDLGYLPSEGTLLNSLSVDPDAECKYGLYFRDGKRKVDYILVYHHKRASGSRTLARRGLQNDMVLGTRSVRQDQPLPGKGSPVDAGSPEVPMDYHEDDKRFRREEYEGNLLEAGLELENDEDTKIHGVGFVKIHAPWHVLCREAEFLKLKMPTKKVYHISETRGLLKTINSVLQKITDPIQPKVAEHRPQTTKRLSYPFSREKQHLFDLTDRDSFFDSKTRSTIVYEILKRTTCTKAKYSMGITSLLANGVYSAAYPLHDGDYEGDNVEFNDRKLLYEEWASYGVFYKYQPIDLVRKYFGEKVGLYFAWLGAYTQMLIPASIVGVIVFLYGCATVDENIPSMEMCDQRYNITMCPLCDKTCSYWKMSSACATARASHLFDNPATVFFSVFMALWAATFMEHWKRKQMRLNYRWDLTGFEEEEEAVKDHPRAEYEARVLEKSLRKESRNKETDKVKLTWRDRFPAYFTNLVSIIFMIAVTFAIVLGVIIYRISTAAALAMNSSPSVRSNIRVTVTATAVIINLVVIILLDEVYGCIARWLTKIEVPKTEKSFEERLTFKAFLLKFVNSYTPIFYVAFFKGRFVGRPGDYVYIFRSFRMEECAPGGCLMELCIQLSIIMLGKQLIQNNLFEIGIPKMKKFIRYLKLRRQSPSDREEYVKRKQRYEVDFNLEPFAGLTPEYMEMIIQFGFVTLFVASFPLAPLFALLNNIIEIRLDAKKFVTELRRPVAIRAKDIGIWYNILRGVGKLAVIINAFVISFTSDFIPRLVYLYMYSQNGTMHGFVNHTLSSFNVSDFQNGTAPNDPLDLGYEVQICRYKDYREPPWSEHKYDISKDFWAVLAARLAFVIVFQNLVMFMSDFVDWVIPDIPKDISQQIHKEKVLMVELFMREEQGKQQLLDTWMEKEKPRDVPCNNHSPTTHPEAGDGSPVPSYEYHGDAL
CHOP UPR activ: apoptotic UPR (CHOP) activation. activation, % at 10 µM. hit rate 0.34% among 330,000. CHO-CHOP luciferase reporter, luminescence; percent of tunicamycin response over DMSO baseline. AID 449763;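 active means at 10 µM dose, activation of 40% or more, normalized to positive control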
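System: CHO CHOP reporter cells. Amount: 500 cells per well. Buffer or medium: F12 medium, 10% FBS. Compound dosing: one dose, 10 µM in 0.5% DMSO. Incubation: 6 h compound exposure at 37 °C after overnight seeding. Technique: Steady-Glo luciferase luminescence. Benchmarks: tunicamycin and DMSO controls.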
ANO1 activ: mouse TMEM16A channel activation, primary screen | Q8BHY3 | B-score at 10 µM | AID 623877 | HEK293 TMEM16A/YFP-H148Q/I152L, iodide quench fluorescence; stronger effect = lower value | hit rate 0.3% among 340,000;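 active means fluorescence-ratio B-score plate-corrected deviation score at least 3 library SD below zero, with starting fluorescence score within 5 deviations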;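 further: channel opened by trigger with iodide after compound preincubation; score built on the fluorescence ratio of max minus min over baseline; more negative score means more quench and so TMEM16A activation or potentiation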
CHOP inhibitor: blocks CHOP induction under ER stress | AID 2732 | hit rate 3.8% among 220,000 | CHO-K1 CHOP-promoter luciferase, tunicamycin-induced, 15-18 h | inhibition, % at 10 µM;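 active means compounds that reduced the stress-induced luciferase reporter signal by more than about 70% of percent inhibition, limit read from the data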
Hep lipid drop: modulators of hepatic lipid droplet formation. AML12 mouse hepatocytes, oleate lipid droplets, BODIPY imaging. inhibition, % at 6.5 µM. AID 1656. hit rate 0.4% among 240,000;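 active means lipid droplet intensity inhibited by at least 50%, with more than 500 cells counted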
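material = mouse AML12 hepatocyte cell line, fixed after treatment | also added = 100 µM oleic acid challenge | doses = compound at 6.5 µM only | schedule = overnight exposure | technique = Image-based BODIPY and DAPI two-channel analysis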
Numbers stand for hits; 0 = inactive; - = no result given.

SMILES	UPR XBP1 act	ANO1 block	CHOP UPR activ	ANO1 activ	CHOP inhibitor	Hep lipid drop
O=C(c1ccc2ccccc2c1)N1CCN(c2ccc(C(F)(F)F)cn2)CC1	0	0	0	0	89	0
CCOC(=O)/C(=C\c1ccc(N2CCC(c3ccccc3)=N2)cc1)C(C)=O	-	-	-	0	-	-
Cc1ccc(S(=O)(=O)N2CCN(Cc3ccccc3)CC2)c(C)c1N(C)S(=O)(=O)c1ccccc1	0	0	0	0	0	0
C=CCn1c(SCc2c(C)noc2C)nc2sc3c(c2c1=O)CCCC3	0	0	0	0	83	-
CC(C)N(Cc1ccccc1)C(=O)COC(=O)/C=C/c1cnc2ccccc2n1	0	0	0	0	0	0
CC(C)(C)NC(=O)C(c1ccco1)N(C(=O)Cn1nnc(-c2ccc(F)cc2)n1)c1ccccc1F (centres undefined)	0	0	0	0	84	0
C=CCN1C(=O)N/C(=C/c2ccc(N3CCOCC3)o2)C1=O	0	0	0	-	94	0
CCC(=O)Nc1ccc(NC(=S)NC(=O)/C=C/c2ccccc2)cc1	0	0	0	0	92	0
CC(C)(C)CC(C)(C)c1ccc(O)c(CN2CCN(CCC#N)CC2)c1	0	0	0	0	73.5	0
N#C/C(=N/O)c1nc(-c2ccc(F)cc2)cs1	0	100	0	0	0	0
CCOC(=O)C1=C(c2ccccc2)OC(N)=C(C#N)C1c1cccnc1 (centres undefined)	0	0	0	0	0	0
CCOC(=O)c1cnc2c(-c3ccccc3)cnn2c1N	0	0	0	0	80	-
COCCNC(=O)c1c(N)n(-c2ccccc2)c2nc3ccccc3nc12	0	0	0	0	0	-
Cc1cc(=O)c2cccc(Br)c2[nH]1	0	0	0	0	0	0
CCN=C1SC(C(=O)Nc2cccc(C)c2)CC(=O)N1CC (centres undefined)	0	0	0	0	0	0
O=c1[nH]c2ccccc2n1CCCSc1cnc2ccccc2n1	0	0	0	0	78	0
O=C(COC(=O)CCN1C(=O)/C(=C\C=C\c2ccccc2)SC1=S)Nc1ccc(Br)cc1	0	0	0	0	72.3	0
CCCCNC(=O)Cc1coc2ccc3ccccc3c12	0	0	0	0	0	-
Cc1cc(C)n2nc(-c3ccccc3)c(-c3ccccc3)c2n1	0	0	0	0	-	0
O=C(NC(=S)Nc1cc(C(F)(F)F)ccc1Cl)c1ccccc1	0	0	0	0	88.8	-
O=C(Nc1ccc(Cl)c(Cl)c1)c1ccc(Cl)c(Cl)c1	0	0	0	0	0	0
Cc1ccc(S(=O)(=O)N(C)C)cc1NC(=O)COC(=O)Cc1ccsc1	0	0	0	0	-	-
Cc1cc(OCC(=O)Nc2cc(-c3nn4c(C)nnc4s3)ccc2C)ccc1Cl	0	0	0	0	95	-
O=C(Nc1ccc2c(c1)COC2=O)c1ccc(Cl)c(Cl)c1	0	0	0	0	-	0
COc1ccc(C(=O)/C=C/c2ccc(O)cc2)c(O)c1CC=C(C)C	0	0	0	0	79	0
SMILES	UPR XBP1 act	ANO1 block	CHOP UPR activ	ANO1 activ	CHOP inhibitor	Hep lipid drop
O=C1CC(c2cccc([N+](=O)[O-])c2)c2ccc3ccccc3c2N1 (centres undefined)	0	25	0	0	0	-
CCOC(=O)c1cc2c(C)n(-c3ccc(OCC)cc3)c(C)c2ccc1=O	0	0	0	0	0	-
COc1cc(C(=O)NC(=S)Nc2ccc(N3CCCC3)cc2)cc(OC)c1OC	0	0	0	0	75	0
CCn1c(=O)c(C(=O)CN2c3ccccc3CC2C)c(N)n(Cc2ccccc2)c1=O (centres undefined)	0	0	0	0	87	0
CC(C)=CCc1c(-c2ccc(O)cc2O)oc2c3c(cc(O)c2c1=O)OC(C)(C)C=C3	0	25	0	-	-	-
Cc1cc([N+](=O)[O-])ccc1NC(=O)C(C)NC1CCCCC1 (centres undefined)	0	0	0	0	-	0
Cc1nc(Nc2ccc(S(=O)(=O)N3CCCCC3C)cc2)c2nnn(Cc3ccccc3)c2n1 (centres undefined)	0	0	0	0	74.0	0
COc1ccc2[nH]c(=O)c(-c3noc(-c4ccccc4)n3)cc2c1	0	0	0	0	88	-
CCN1CCN(c2cc(C)c3cc(NC(=S)N4CCN(c5ccccc5)CC4)ccc3n2)CC1	0	0	0	0	0	0
Nc1nc(CN2CCN(c3cccc(Cl)c3)CC2)nc(N2CCCc3ccccc32)n1	0	0	0	0	88	0
N#CC1=C(N)NC(SCc2ccccc2)=C(C#N)C12CCCC2	0	0	0	-5.1	0	0
Cc1ccc(Cl)cc1N1CCN(C(=O)c2cn(C)c(=O)c3c2c2ccccc2n3C)CC1	0	0	0	0	79	0
O=C1N/C(=C/c2ccc(N3CCOCC3)o2)C(=O)N1c1ccccc1	-	0	-	0	0	0
Cc1ccc(C(=O)CN(C(=O)c2ccc(Cl)c(Cl)c2)N2C(=O)C3CCCCC3C2=O)cc1C (centres undefined)	0	0	0	-5.52	0	0
COc1ccccc1C(=O)Nc1c(C(=O)N2CCN(C)CC2)oc2ccccc12	0	0	0	0	-	0
CC(C)(C)c1nc2ccccc2c2nnc(SCC(=O)Nc3nccs3)n12	0	0	0	0	78.0	-
CCN(C[C@H]1N[C@@](C)(C(=O)OC)[C@H]2C(=O)N(C)C(=O)[C@@H]12)C(=O)COc1ccccc1	0	-	0	-	-	-
COc1ccc(CNC(=O)CCN2C(=O)[C@@H]3Cc4ccccc4CN3C2=O)cc1	0	0	0	0	-	0
CCc1nc(C)cn1S(=O)(=O)c1ccc([N+](=O)[O-])cc1	0	0	0	0	0	0
COc1ccc(S(=O)(=O)N(CC(=O)N/N=C/c2cccs2)c2ccc(C)cc2)cc1OC	0	0	0	0	0	0
Cc1ccc(-c2nnc(-c3cccc(Br)c3)o2)cc1	0	0	0	0	0	0
COc1ccc(C(=O)Nc2nc(C)c3cc4c(cc3n2)OCO4)cc1	0	0	0	0	72	0
CN(C)c1ccc(NC(=O)CN2C(=O)CC(c3ccccc3)=Nc3ccccc32)cc1	0	0	0	0	91.0	-
